Measurements from ChEMBL document CHEMBL3997782, “Methoxylated 2'-hydroxychalcones as antiparasitic hit compounds” (Eur J Med Chem, 2017).
Converted amounts (≈) assume the structure as drawn.

Columns and labels:
[1] = Cytotoxicity against human THP1 cells by MTT assay; format: cell-based; conditions: THP-1 cells
Summary of the method: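 THP-1 cells differentiated to macrophages with PMA, viability read by colorimetric MTT. CC50 and NOAEL are the arithmetic mean of at least two independent determinations, each run in triplicate.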

CYP3A4 = CYP3A4 (Homo sapiens, UniProt P08684); test: Inhibition of human CYP3A4 expressed in baculovirus-infected insect cells at 10 uM using Luciferin-PFBE as substrate in presence of NADPH by P450-Glo luminescence assay relative to control; format: ADME; conditions: probe Luciferin-PFBE
CYP3A4, sequence (P08684 whole entry): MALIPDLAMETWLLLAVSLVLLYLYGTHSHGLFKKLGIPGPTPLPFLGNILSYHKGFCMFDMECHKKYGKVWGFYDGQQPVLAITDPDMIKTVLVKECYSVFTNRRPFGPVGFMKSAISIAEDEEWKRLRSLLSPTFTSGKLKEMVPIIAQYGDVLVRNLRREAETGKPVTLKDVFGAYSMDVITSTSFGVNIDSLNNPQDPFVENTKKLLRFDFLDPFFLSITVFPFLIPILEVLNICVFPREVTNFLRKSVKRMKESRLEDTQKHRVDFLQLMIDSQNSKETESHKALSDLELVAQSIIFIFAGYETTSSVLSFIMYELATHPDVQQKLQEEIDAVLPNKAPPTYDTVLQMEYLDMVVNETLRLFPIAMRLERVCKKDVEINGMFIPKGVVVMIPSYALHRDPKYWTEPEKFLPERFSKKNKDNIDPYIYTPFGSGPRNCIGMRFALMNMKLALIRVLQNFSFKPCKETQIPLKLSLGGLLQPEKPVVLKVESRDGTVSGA

[2] = Drug uptake in BALB/c mouse plasma at 20 mg/kg, po measured after 1 hr by LC-MS method; format: ADME, organism-based
Summary of the method: (§1)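 BALB/c mice dosed either free (8% DMSO; 1 mg/kg IV or 20 mg/kg oral), or 20 mg/kg oral in 50% w/v hydroxypropyl-β-cyclodextrin, or 20 mg/kg oral in 25% cyclodextrins plus 50% PEG 400. Serial submandibular blood samples stored at -20°C. Plasma measured by isocratic LC-MS (acetonitrile:water 80:20, 0.2 ml/min), quantifier transition m/z 315.0>161.0.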

[3] = Drug uptake in BALB/c mouse plasma at 20 mg/kg, po as 50% cyclodextrin formulation measured after 0.5 hrs by LC-MS method; format: ADME, organism-based; summary of the method: as §1
[4] = Solubility of the compound in phosphate buffered saline with 50% DMSO measured after 18 hrs by UV-vis spectroscopic method; format: physicochemical
Summary of the method: (§2)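 Saturated suspensions prepared at 100 µM in water, 100 µM in PBS, 200 µM in PBS + 10% DMSO and 10 mM in PBS + 50% DMSO. Held 18 h at 25°C, passed through a 0.2 µm filter, then quantified by UV-Vis absorbance at 312 nm using the calculated extinction coefficient.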

[5] = Drug uptake in BALB/c mouse plasma at 20 mg/kg, po as 50% cyclodextrin formulation measured after 1 hr by LC-MS method; format: ADME, organism-based; summary of the method: as §1
Trypanosoma cruzi = test: Anti-parasitic activity against Trypanosoma cruzi Y promastigotes infected in HG39 cells at 10 uM by qPCR analysis relative to control; format: functional, cell-based; conditions: in the assay text read “trypomastigotes” for “promastigotes”
Summary of the method: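 Confluent HG39 cells (3 x 10^6 per well) infected at a 1:1 ratio with blood-derived T. cruzi Y strain trypomastigotes. Growth inhibition was read as parasite gDNA by TaqMan probe-based quantitative real-time PCR.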

[6] = Drug uptake in BALB/c mouse plasma at 20 mg/kg, po as 50%% cyclodextrin formulation measured after 0.75 hrs by LC-MS method; format: ADME, organism-based; summary of the method: as §1
CYP1A2 = target: T1, CYP1A2 (Homo sapiens, UniProt P05177); test: Inhibition of human CYP1A2 expressed in baculovirus-infected insect cells at 10 uM using Luciferin-1A2 as substrate in presence of NADPH by P450-Glo luminescence assay relative to control; format: ADME; conditions: probe Luciferin-1A2
T1 sequence (P05177 whole entry): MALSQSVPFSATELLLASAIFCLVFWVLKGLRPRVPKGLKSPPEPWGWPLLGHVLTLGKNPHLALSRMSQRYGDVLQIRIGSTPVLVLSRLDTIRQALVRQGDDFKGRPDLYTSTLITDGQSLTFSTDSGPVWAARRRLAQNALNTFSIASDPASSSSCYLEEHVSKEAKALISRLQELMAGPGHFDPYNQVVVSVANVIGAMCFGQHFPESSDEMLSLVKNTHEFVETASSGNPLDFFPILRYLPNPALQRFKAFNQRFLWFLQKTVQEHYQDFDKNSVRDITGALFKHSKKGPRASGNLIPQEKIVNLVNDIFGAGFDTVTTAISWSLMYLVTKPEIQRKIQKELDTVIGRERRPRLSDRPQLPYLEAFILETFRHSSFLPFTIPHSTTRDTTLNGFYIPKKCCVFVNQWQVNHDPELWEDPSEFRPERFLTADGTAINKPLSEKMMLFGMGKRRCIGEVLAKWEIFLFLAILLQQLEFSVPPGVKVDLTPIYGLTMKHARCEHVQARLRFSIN
Summary of the method: (§3)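 CYP enzymes as microsomal preparations from baculovirus-infected insect cells, run on the P450-Glo luminogenic substrate platform. A fall in light output indicates inhibition.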

[7] = Drug uptake in BALB/c mouse plasma at 20 mg/kg, po measured after 0.25 hrs by LC-MS method; format: ADME, organism-based; summary of the method: as §1
[8] = Cytotoxicity against human A549 cells assessed as cell growth at 10 uM by Cell titer-Glo assay relative to control; format: cell-based; conditions: read-out: Activity
Summary of the method: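 A549 and WI-38 cells grown in DMEM with 10% v/v FCS, streptomycin 100 µg/ml and penicillin G 100 U/ml. Cell number read as cellular ATP by CellTiter-Glo luminescence. Growth 60–100% scored non-cytotoxic, 0–60% cytostatic, below 0 cytotoxic.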

[9] = Drug uptake in BALB/c mouse plasma at 1 mg/kg, iv measured after 45 mins by LC-MS method; format: ADME, organism-based; summary of the method: as §1
[10] = Half-life in BALB/c mouse at 20 mg/kg, po by LC-MS method; format: ADME, organism-based; conditions: in vivo; summary of the method: as §1
CYP2D6 = CYP2D6 (Homo sapiens, UniProt P10635); test: Inhibition of human CYP2D6 expressed in baculovirus-infected insect cells at 10 uM using Luciferin-ME EGE as substrate in presence of NADPH by P450-Glo luminescence assay relative to control; format: ADME; conditions: probe Luciferin-ME EGE; summary of the method: as §3
CYP2D6, sequence (P10635 whole entry): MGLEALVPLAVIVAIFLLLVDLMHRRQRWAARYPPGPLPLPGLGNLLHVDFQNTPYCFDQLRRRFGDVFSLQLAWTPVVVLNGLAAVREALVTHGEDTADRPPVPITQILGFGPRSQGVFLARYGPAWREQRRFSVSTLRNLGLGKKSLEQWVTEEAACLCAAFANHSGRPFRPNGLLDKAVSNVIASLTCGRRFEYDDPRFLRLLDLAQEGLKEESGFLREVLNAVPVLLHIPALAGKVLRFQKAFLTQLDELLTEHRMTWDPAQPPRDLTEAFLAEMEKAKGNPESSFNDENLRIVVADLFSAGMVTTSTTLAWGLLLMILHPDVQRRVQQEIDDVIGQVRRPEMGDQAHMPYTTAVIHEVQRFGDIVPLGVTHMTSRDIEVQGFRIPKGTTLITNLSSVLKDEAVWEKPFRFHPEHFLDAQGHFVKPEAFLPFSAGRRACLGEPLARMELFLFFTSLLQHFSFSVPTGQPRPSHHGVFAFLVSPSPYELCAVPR

[11] = Drug uptake in BALB/c mouse plasma at 20 mg/kg, po as cyclodextrin/PEG400 formulation measured after 3 hrs by LC-MS method; format: ADME, organism-based; summary of the method: as §1
[12] = Solubility of the compound in phosphate buffered saline measured after 18 hrs by UV-vis spectroscopic method; format: physicochemical; summary of the method: as §2
[13] = Drug uptake in BALB/c mouse plasma at 20 mg/kg, po as cyclodextrin/PEG400 formulation measured after 0.75 hrs by LC-MS method; format: ADME, organism-based; summary of the method: as §1
[14] = Drug uptake in BALB/c mouse plasma at 20 mg/kg, po measured after 0.5 hrs by LC-MS method; format: ADME, organism-based; summary of the method: as §1
[15] = Drug uptake in BALB/c mouse plasma at 1 mg/kg, iv measured after 15 mins by LC-MS method; format: ADME, organism-based; summary of the method: as §1

inhibition at 10 µM (CYP3A4): 12.4%
concentration at 1 h [2]: 9 nM
concentration at 0.5 h [3]: 563 nM
solubility at 18 h [4]: 600 µM (≈ 189 µg/mL)
concentration at 1 h [5]: 69 nM
concentration at 0.75 h [6]: 164 nM
inhibition at 10 µM (CYP1A2): 98%
concentration at 0.25 h [7]: 270 nM
concentration at 0.75 h [9]: 23 nM
half-life [10]: 12.6 min
inhibition at 10 µM (CYP2D6): 58.8%
concentration at 3 h [11]: 6 nM
solubility at 18 h [12]: 2.37 µM (≈ 0.745 µg/mL)
concentration at 0.75 h [13]: 11 nM
concentration at 0.5 h [14]: 49 nM
concentration at 0.25 h [15]: 74 nM
SMILES: COc1cccc(/C=C/C(=O)c2cc(OC)c(OC)cc2O)c1
CC50 [1]: 51 µM
inhibition at 10 µM (Trypanosoma cruzi): 46%
viability at 10 µM [8]: 95.5%
